This note sets out measurements from ChEMBL document CHEMBL1131622, “(+/-)-trans-2-[3-methoxy-4-(4-chlorophenylthioethoxy)-5-(N-methyl-N- hydroxyureidyl)methylphenyl]-5-(3,4, 5-trimethoxyphenyl)tetrahydrofuran (CMI-392), a potent dual 5-lipoxygenase inhibitor and platelet-activating factor receptor antagonist” (J Med Chem, 1998).

Data set [1] is filed under the species Homo sapiens. As to the kind of experiment: (§1) Compound was evaluated for inhibiting production of LTB4 in calcium Ionophore (A23187) activated human whole blood. Type of data set: functional. The gist of the method:
(§2)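 Heparinized human whole blood (1 mL) preincubated with compound in DMSO 15 min at 37 °C, then stimulated with A23187 (50 μM final) 30 min at 37 °C; plasma LTB4 measured by EIA. IC50 by regression; percent inhibition also reported at 3 μM.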

The target in data set [2] is T1, Polyunsaturated fatty acid 5-lipoxygenase (Rattus norvegicus, UniProt P12527).
T1 sequence (P12527 whole entry): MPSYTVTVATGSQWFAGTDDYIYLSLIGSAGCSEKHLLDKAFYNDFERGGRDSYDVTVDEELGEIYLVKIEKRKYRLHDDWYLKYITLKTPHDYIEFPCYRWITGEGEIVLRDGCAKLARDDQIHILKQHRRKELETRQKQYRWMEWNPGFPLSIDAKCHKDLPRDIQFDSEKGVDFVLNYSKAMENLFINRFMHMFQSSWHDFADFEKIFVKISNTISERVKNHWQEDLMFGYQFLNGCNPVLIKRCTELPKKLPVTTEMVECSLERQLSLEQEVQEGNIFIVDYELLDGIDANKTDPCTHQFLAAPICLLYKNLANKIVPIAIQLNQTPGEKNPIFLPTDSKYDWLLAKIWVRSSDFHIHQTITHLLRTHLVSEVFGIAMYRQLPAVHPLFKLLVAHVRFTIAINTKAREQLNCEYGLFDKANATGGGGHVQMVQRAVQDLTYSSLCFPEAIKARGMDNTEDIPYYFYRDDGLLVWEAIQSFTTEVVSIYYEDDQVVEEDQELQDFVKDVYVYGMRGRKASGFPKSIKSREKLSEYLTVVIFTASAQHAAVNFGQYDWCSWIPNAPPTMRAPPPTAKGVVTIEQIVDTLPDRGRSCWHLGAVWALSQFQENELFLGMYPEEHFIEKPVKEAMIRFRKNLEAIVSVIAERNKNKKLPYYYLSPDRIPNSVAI
As to the kind of experiment: Inhibition of 5-lipoxygenase mediated conversion of [14C]arachidonic acid to leukotrienes in RBL-2H3 cells. Type of data set: cell-based. The gist of the method: (§3)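 Lysate plus compound (DMSO) in buffer with 0.1 M NaCl, 0.7 mM CaCl2, 20 min room temperature, then [14C]AA substrate mix 5 min 37 °C. Products extracted, resolved by silica TLC, autoradiography/densitometry; IC50 by regression.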

Data set [3] has as its system Mus musculus. As to the kind of experiment: In vivo inhibition against PAF induced hemoconcentration in mice at a concentration of 3 mg/kg. The format is functional. The gist of the method: (§4)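 Mice given compound iv at 3 mg/kg in 0.5% DMSO saline, then PAF (10 μg, in 0.25% BSA/saline) iv by tail vein 15 min later. Tail blood taken 15 min after PAF for hematocrit; percent inhibition relative to vehicle control.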

The target of data set [4] is Platelet-activating factor receptor (Homo sapiens, UniProt P25105). Kind of data set: Displacement of [3H]PAF from PAF receptor of human platelet membranes.
Chain of Platelet-activating factor receptor (P25105 whole entry): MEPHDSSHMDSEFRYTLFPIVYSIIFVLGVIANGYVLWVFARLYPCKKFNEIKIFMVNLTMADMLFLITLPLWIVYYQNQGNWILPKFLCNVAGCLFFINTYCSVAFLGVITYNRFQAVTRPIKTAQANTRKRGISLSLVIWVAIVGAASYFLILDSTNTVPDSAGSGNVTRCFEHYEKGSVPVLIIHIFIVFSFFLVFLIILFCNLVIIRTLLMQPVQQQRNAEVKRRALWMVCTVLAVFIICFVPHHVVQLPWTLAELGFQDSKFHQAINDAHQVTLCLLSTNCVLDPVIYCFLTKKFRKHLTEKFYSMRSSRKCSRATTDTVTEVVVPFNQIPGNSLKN
The species entered for data set [5] is Homo sapiens. Kind of data set: In vitro inhibition of LTB4 production in human whole blood. The format is functional. In outline:
as §2

Data set [6] is described as follows: Half-life was determined. Type of data set: ADME. The following applies: human.
Data set [7] concerns Mus musculus. As to the kind of experiment: In vivo inhibition against arachidonic acid induced ear Edema in mice at a concentration of 3 mg/kg. Type of data set: functional. In outline:
(§5)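 Compound given iv at 3 mg/kg in 0.5% DMSO saline 15 min before topical arachidonic acid (0.5 mg in acetone/pyridine/water 97:2:1) on both ears of mice. Sacrifice at 1 h; 7-mm ear punches weighed, edema as mean wet weight.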

Data set [8] deals with Mus musculus. As to the kind of experiment: In vivo activity against arachidonic acid induced ear edema in mouse. Type of data set: functional. The gist of the method: as §5
Data set [9] concerns Mus musculus. Kind of data set: (§6) In vivo activity against acute TPA-induced ear edema in mouse. The format is functional. The gist of the method: (§7)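 Mice, 8 per group, TPA in acetone (10 μL) applied topically to both ear surfaces with or without drug. Sacrifice at 6 h; punch biopsies weighed, MPO measured spectrophotometrically in homogenized tissue, histology also done; compared with maximal control.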

In data set [10] the test system is Mus musculus. As to the kind of experiment: In vivo activity against chronic TPA-induced ear edema in mouse. Type of data set: functional. The gist of the method:
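Mice, 8 per group, TPA in acetone (10 μL) applied topically to both ears once a day every 2 days for 10 days. Drug applied topically twice daily over the last 3 days. Punch biopsies weighed; MPO measured spectrophotometrically; histology also done.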

The nature of data set [11]: In vivo activity against platelet activating factor (PAF)-induced hemoconcentration in mouse. The format is functional. The gist of the method:
as §4

For data set [12], the system named is Mus musculus. Described as §6. The format is functional. The gist of the method: as §7
This is another data set of the same source.

For data set [13], the species on record is Homo sapiens. The description is as §1. The format is functional. Details: concentration or dose not given beside the values. The gist of the method: as §2
The target of data set [14] is T1, Polyunsaturated fatty acid 5-lipoxygenase. As to the kind of experiment: 5-lipoxygenase inhibitory activity determined by measuring the conversion of [14C]arachidonic acid to leukotrienes in RBL-2H3 cell using thin-layer chromatography. Type of data set: cell-based. In outline: as §3

Values joined by “and” are separate entries in the source; they are usually repeats but may differ in a detail not shown here. Identical values can stand only once.

With `CCCCN(O)C(=O)Nc1cc([C@@H]2CC[C@@H](c3cc(OC)c(OC)c(OC)c3)O2)cc(OC)c1OCCC`, the IC50 in the data set listed under Homo sapiens [1] was determined as 3.5 µM.

As for `CC(C#Cc1ccc(Oc2ccc(F)cc2)o1)N(O)C(N)=O` (stereo not drawn), the IC50 was 0.298 µM in [2] and 0.1 µM in the data set filed under Homo sapiens [1].

For `COc1cc([C@@H]2CC[C@@H](c3cc(OC)c(OC)c(OC)c3)O2)cc(CNC(=O)N(C)O)c1OCCSc1ccc(Cl)cc1` (racemic), the inhibition in vivo at 3 mg/kg in the data set on Mus musculus [3] stood at 56%; in the data set with Mus musculus [7] it was 46%. Further, the IC50 in data set [2] is 0.1 µM; in [4] it was 0.01 µM; in the data set filed under Homo sapiens [5], 7.8 µM; in the data set listed under Homo sapiens [1] it was 7.8 µM. Further, in data set [6], the half-life came out at 30 min. For the same compound, the ED50 is 1.8 mg/kg in the data set on Mus musculus [8]; 269 ug ear-1 in the data set with Mus musculus [9]; 552 ug ear-1 and 580 ug ear-1 with Mus musculus [10]; 2.2 mg/kg in data set [11]; 299 ug ear-1 in the data set on Mus musculus [12].

Regarding `CCCCN(O)C(=O)Nc1cc([C@@H]2CC[C@@H](c3cc(OC)c(OC)c(OC)c3)O2)cc(OC)c1OCCSc1ccccc1Br` (racemic), the inhibition in vivo at 3 mg/kg worked out at 34% with Mus musculus [3] and 26% in the data set on Mus musculus [7]. The IC50 in [2] is 0.033 µM; in data set [4], 0.023 µM. For the same compound, the Inhibition in the data set listed under Homo sapiens [13] is recorded as 48%.

On to `CCCCN(O)C(=O)Nc1cc([C@@H]2CC[C@@H](c3cc(OC)c(OC)c(OC)c3)O2)cc(OC)c1OCCSc1cccc(Br)c1` (racemic), for which the inhibition in vivo at 3 mg/kg stood at 28% with Mus musculus [3] and 40% in the data set on Mus musculus [7]. Moreover, the results for the IC50 (in [2]; in data set [4]; in the data set listed under Homo sapiens [1]) were 0.043 µM, 0.022 µM and 7.5 µM, respectively.

Regarding `CCCCN(O)C(=O)Nc1cc([C@@H]2CC[C@@H](c3cc(OC)c(OC)c(OC)c3)O2)cc(OC)c1OCCSc1ccc(Br)cc1` (racemic), the values for the IC50 (in [2]; in data set [4]; in the data set filed under Homo sapiens [1]) were 0.019 µM, 0.021 µM and 1.2 µM, respectively.

On to `CCCCN(O)C(=O)Nc1cc([C@@H]2CC[C@@H](c3cc(OC)c(OC)c(OC)c3)O2)cc(OC)c1OCCSc1ccc(Cl)c(Cl)c1` (racemic), for which the inhibition in vivo at 3 mg/kg with Mus musculus [3] and in the data set with Mus musculus [7] was 26% in each case. Moreover, the results for the IC50 in data set [2] and in data set [4] were 0.017 µM and 0.045 µM, respectively. In addition, the Inhibition in the data set filed under Homo sapiens [13] is listed as 61%.

`CCCCN(O)C(=O)Nc1cc([C@@H]2CC[C@@H](c3cc(OC)c(OC)c(OC)c3)O2)cc(OC)c1OCCSc1c(F)c(F)cc(F)c1F` (racemic): the inhibition in vivo at 3 mg/kg was determined as 59% in the data set with Mus musculus [3] and 30% in the data set with Mus musculus [7]. In addition, the IC50 in [2] worked out at 0.118 µM; in data set [4] it was 0.002 µM. In the data set filed under Homo sapiens [13], the Inhibition is 3%.

Consider `CCCCN(O)C(=O)Nc1cc([C@@H]2CC[C@@H](c3cc(OC)c(OC)c(OC)c3)O2)cc(OC)c1OCCS(=O)(=O)c1ccc(Br)cc1` (racemic), for which the inhibition in vivo at 3 mg/kg amounted to 29% in the data set with Mus musculus [3] and 35% in the data set on Mus musculus [7]. This compound also came in with an IC50 in data set [4] of 0.038 µM. Also, the Inhibition in the data set listed under Homo sapiens [13] is recorded as 72%.

In the case of `CCCCN(O)C(=O)Nc1cc([C@@H]2CC[C@@H](c3cc(OC)c(OC)c(OC)c3)O2)cc(OC)c1OCCSc1ccc(Cl)cc1` (racemic), the inhibition in vivo at 3 mg/kg in the data set with Mus musculus [3] was found to be 43%; in the data set on Mus musculus [7] it was 39%. The IC50 in data set [4] is 0.02 µM; in data set [14] it was 0.058 µM; in the data set listed under Homo sapiens [1] it was 6.5 µM.

Regarding `CCCCN(O)C(=O)Nc1cc([C@@H]2CC[C@@H](c3cc(OC)c(OC)c(OC)c3)O2)cc(OC)c1OCCSc1ccc(OC)cc1` (racemic), the inhibition in vivo at 3 mg/kg in the data set with Mus musculus [3] is 24%; in the data set on Mus musculus [7] it was 3%. Moreover, the IC50 in data set [2] was found to be 0.071 µM; in data set [4] it was 0.039 µM. Also, in the data set listed under Homo sapiens [13], the Inhibition is on record as 32%.

Take `CCCCN(O)C(=O)NCc1cc([C@@H]2CC[C@@H](c3cc(OC)c(OC)c(OC)c3)O2)cc(OC)c1OCCSc1ccc(Cl)cc1` (racemic): the IC50 in [4] was determined as 0.167 µM. Further, the Inhibition in the data set filed under Homo sapiens [13] is given as 26%.

For the compound `CCCCN(O)C(=O)Nc1cc([C@@H]2CC[C@@H](c3cc(OC)c(OC)c(OC)c3)O2)cc(OC)c1OCCS(=O)(=O)c1c(F)c(F)cc(F)c1F` (racemic), the values for the inhibition in vivo at 3 mg/kg in the data set on Mus musculus [3] and with Mus musculus [7] were 50% and 12%, respectively. The IC50 in [2] was 0.52 µM; in data set [4], 0.285 µM.

Turning to `CCCCN(O)C(=O)Nc1cc([C@@H]2CC[C@@H](c3cc(OC)c(OC)c(OC)c3)O2)cc(OC)c1OCCS(=O)(=O)c1ccccc1Br` (racemic), in the data set with Mus musculus [3], the inhibition in vivo at 3 mg/kg amounted to 60%. Further, the half-inhibitory concentration (IC50) in data set [2] is 0.161 µM; in data set [4], 0.025 µM. Moreover, the Inhibition in the data set filed under Homo sapiens [13] amounted to 19%.

For `CC(c1cc2ccccc2s1)N(O)C(N)=O` (stereo not drawn) [ZILEUTON], in the data set filed under Homo sapiens [13], the Inhibition was 1%.
